According to ChEMBL document CHEMBL5126601 (ACS Med Chem Lett, 2022):
Active and inactive are the calls of the source. The calls are words filed in the database; no cut-off is given here.

What was measured:
Adenosine receptor A1 = target: T1, Adenosine receptor A1 (Homo sapiens, UniProt P30542); experiment: Binding affinity to human wild type adenosine A1 receptor expressed in Expi293F cells assessed as dissociation constant by surface plasmon resonance assay
T1 sequence (P30542 whole entry): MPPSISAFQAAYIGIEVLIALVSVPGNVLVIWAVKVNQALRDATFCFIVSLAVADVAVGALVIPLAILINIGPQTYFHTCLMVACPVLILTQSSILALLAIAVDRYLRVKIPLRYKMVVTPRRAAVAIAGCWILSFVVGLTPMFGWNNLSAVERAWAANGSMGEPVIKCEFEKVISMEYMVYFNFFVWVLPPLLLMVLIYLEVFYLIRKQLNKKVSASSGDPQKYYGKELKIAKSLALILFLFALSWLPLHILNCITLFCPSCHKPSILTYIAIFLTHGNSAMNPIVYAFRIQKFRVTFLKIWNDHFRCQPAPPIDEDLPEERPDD

Adenosine receptor A2b [1] = target: T2, Adenosine receptor A2b (Homo sapiens, UniProt P29275); experiment: Binding affinity to human wild type adenosine A2B receptor expressed in Expi293F cells assessed as dissociation constant by surface plasmon resonance assay
T2 sequence (P29275 whole entry): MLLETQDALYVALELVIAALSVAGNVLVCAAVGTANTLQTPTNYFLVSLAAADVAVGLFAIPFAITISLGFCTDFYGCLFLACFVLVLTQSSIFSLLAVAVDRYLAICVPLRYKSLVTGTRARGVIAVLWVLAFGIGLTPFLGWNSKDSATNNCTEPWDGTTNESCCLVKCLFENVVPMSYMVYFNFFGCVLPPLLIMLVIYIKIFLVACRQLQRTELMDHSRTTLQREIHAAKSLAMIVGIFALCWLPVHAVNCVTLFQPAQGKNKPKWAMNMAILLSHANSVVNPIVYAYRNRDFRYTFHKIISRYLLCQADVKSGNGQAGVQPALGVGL

Adenosine receptor A3 = target: T3, Adenosine receptor A3 (Homo sapiens, UniProt P0DMS8); experiment: Binding affinity to human wild type adenosine A3 receptor expressed in Expi293F cells assessed as dissociation constant by surface plasmon resonance assay
T3 sequence (P0DMS8 whole entry): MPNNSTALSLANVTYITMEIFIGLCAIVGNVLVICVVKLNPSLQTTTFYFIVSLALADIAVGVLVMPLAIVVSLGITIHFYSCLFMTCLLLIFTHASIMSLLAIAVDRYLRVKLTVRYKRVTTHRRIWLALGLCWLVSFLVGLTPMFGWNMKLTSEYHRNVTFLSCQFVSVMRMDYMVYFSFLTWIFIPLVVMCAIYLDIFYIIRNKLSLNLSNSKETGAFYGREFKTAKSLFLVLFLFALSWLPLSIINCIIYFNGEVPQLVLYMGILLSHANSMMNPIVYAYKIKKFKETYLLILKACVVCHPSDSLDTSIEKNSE

Adenosine receptor A2a [2] = target: T4, Adenosine receptor A2a (Homo sapiens, UniProt P29274); experiment: Antagonist activity at human adenosine A2A receptor expressed in HEK293T cells assessed as inhibition of EC20 concentration of NECA-induced cAMP accumulation by GloSensor cAMP accumulation assay; format: functional, cell-based; settings: filed as antagonist
T4 sequence (P29274 whole entry): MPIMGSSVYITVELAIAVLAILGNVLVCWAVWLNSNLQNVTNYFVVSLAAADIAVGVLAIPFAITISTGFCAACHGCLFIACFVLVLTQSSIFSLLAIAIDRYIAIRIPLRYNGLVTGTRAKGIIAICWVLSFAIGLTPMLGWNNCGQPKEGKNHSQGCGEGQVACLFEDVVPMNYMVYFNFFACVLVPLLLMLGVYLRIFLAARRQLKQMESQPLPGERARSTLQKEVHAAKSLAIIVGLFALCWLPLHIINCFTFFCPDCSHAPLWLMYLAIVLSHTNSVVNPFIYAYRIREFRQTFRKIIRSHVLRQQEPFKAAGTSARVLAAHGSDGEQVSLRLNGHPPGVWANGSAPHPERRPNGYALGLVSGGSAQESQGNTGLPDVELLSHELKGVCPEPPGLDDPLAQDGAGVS
Outline: (§1)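 HEK293T cells expressing A2A, GloSensor luciferase cAMP read-out; concentration–response curves run against EC20 NECA (3 nM). Data as % of maximum NECA response; mean ± SEM of at least three independent experiments in technical duplicate. Maximum tested concentration 0.63 mM where compound supply was limited; compounds also checked in cells lacking transfected A2A.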

Adenosine receptor A2a [3] = target: T4, Adenosine receptor A2a; experiment: Binding affinity to human wild type adenosine A2A receptor expressed in Expi293F cells assessed as dissociation constant by surface plasmon resonance assay
Adenosine receptor A2a [4] = target: T4, Adenosine receptor A2a; experiment: Allosteric modulator activity at human adenosine A2A receptor expressed in HEK293T cells assessed as stimulation of NECA-induced cAMP accumulation by GloSensor cAMP accumulation assay; format: functional, cell-based; settings: filed as positive allosteric modulator
Outline: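 GloSensor cAMP accumulation in HEK293T cells transiently expressing A2A; compound tested for modulation of NECA-stimulated cAMP (EC80 and EC20 NECA), concentrations up to 30 μM. Data as % of maximum NECA response; mean ± SEM of three to four experiments in at least duplicate.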

Adenosine receptor A2a [5] = target: T4, Adenosine receptor A2a; experiment: Antagonist activity at human adenosine A2A receptor expressed in HEK293T cells assessed as inhibition of EC20 concentration of NECA-induced cAMP accumulation by measuring fold change in potency by GloSensor cAMP accumulation assay; format: functional, cell-based; settings: filed as antagonist
Adenosine receptor A2a [6] = target: T4, Adenosine receptor A2a; experiment: Binding affinity to human wild type adenosine A2A receptor expressed in Expi293F cells assessed as inhibition constant taken from literature
Adenosine receptor A2a [7] = target: T4, Adenosine receptor A2a; experiment: Antagonist activity at human adenosine A2A receptor expressed in HEK293T cells assessed as inhibition of EC20 concentration of NECA-induced cAMP accumulation at 0.63 mM by GloSensor cAMP accumulation assay; format: functional, cell-based; settings: filed as antagonist; outline: as §1
Adenosine receptor A2a [8] = target: T4, Adenosine receptor A2a; experiment: Antagonist activity at human adenosine A2A receptor expressed in HEK293T cells assessed as inhibition of 500 nM NECA-induced cAMP accumulation by GloSensor cAMP accumulation assay; settings: filed as antagonist
[9] = target: T5, Adenosine receptor A1 (Homo sapiens) (UniProt P30542); experiment: Binding affinity to human wild type adenosine A1 receptor expressed in Expi293F cells assessed as affinity on-rate by surface plasmon resonance assay
T5 sequence (whole entry): T1 sequence (P30542 whole entry)

[10] = target: T5, Adenosine receptor A1 (Homo sapiens); experiment: Binding affinity to human wild type adenosine A1 receptor expressed in Expi293F cells assessed as affinity off-rate by surface plasmon resonance assay
Adenosine receptor A2b [11] = target: T2, Adenosine receptor A2b; experiment: Binding affinity to human wild type adenosine A2B receptor expressed in Expi293F cells assessed as affinity on-rate by surface plasmon resonance assay
Adenosine receptor A2b [12] = target: T2, Adenosine receptor A2b; experiment: Binding affinity to human wild type adenosine A2B receptor expressed in Expi293F cells assessed as affinity on-rate by surface plasmon resonance assay
[13] = target: T6, Adenosine receptor A3 (Homo sapiens) (UniProt P0DMS8); experiment: Binding affinity to human wild type adenosine A3 receptor expressed in Expi293F cells assessed as affinity off-rate by surface plasmon resonance assay
T6 sequence (whole entry): T3 sequence (P0DMS8 whole entry)

Kd (Adenosine receptor A1)	Kd (Adenosine receptor A2b [1])	Kd (Adenosine receptor A3)	Kd (Adenosine receptor A2a [3])	SMILES	also measured
2.21 µM	107 µM	104 µM	1.5 µM	Nc1nc(N)nc(-c2ccccc2)n1 [BENZOGUANAMINE]	Activity (Adenosine receptor A2a [2]): Active
20.7 µM	45 µM	36.5 µM	21.8 µM	Nc1nsc(-c2ccc(Cl)cc2)n1	Activity (Adenosine receptor A2a [4]): Active; Activity (Adenosine receptor A2a [5]): Active
51.7 µM	60.7 µM	50.7 µM	130 µM	Nc1nc(-c2ccccc2)ns1	–
–	–	–	31.8 µM	NC(=O)c1ncoc1-c1ccccc1	–
92 µM	22 µM	180 µM	100 µM	O=C(NCc1ccccc1)c1ccc2nonc2c1	–
–	–	–	9.6 µM	Nc1nc(N)c2nccnc2n1	–
–	–	–	0.0091 µM	Nc1nc(Nc2ccccc2)nc2c1ncn2[C@@H]1O[C@H](CO)[C@@H](O)[C@H]1O	Ki (Adenosine receptor A2a [6]): 0.076 µM
154 µM	199 µM	200 µM	131 µM	O=c1cc(NCc2ccccc2)nc2ccccn12	–
0.00605 µM	0.28 µM	0.74 µM	8.9 µM	Fc1ccc(-c2nn3ccccc3c2-c2ccncc2)cc1 [GW434756X]	Activity (Adenosine receptor A2a [7]): Active; Activity (Adenosine receptor A2a [8]): Active; K [9]: 1.63 10^6/M/s; K [10]: 0.01 s⁻¹; ka (Adenosine receptor A2b [11]): 1.52 10^5/M/s; ka (Adenosine receptor A2b [12]): 1.52 10^5/M/s; K [13]: 0.041 s⁻¹
41 µM	43.3 µM	52 µM	50.9 µM	O=C(Nc1ccccc1)Nc1ccccn1	–
34.3 µM	148 µM	18.9 µM	28.8 µM	Cn1c(=O)[nH]c2ccccc2c1=O	–
2.12 µM	–	–	0.56 µM	O=C(Nc1n[nH]c2nc(-c3ccco3)c(Br)cc12)C1CC1	K [9]: 4.25 10^4/M/s; K [10]: 0.09 s⁻¹; K [13]: 0.041 s⁻¹; Activity (Adenosine receptor A2a [5]): Active

SMILES	Kd (Adenosine receptor A1)	Kd (Adenosine receptor A2b [1])	Kd (Adenosine receptor A3)	Kd (Adenosine receptor A2a [3])	also measured
Oc1ncnc2[nH]ncc12 [ALLOPURINOL]	–	–	–	77 µM	–
